Measurements published in ChEMBL document CHEMBL5038587, “Synthesis of Methoxy-, Methylenedioxy-, Hydroxy-, and Halo-Substituted Benzophenanthridinone Derivatives as DNA Topoisomerase IB (TOP1) and Tyrosyl-DNA Phosphodiesterase 1 (TDP1) Inhibitors and Their Biological Activity for Drug-Resistant Cancer” (J Med Chem, 2021).
Active and inactive are the calls of the source. The calls are words filed in the database; no cut-off is given here.

Tests used:
[1] = molecular target: T1, DNA topoisomerase 1 (Homo sapiens) (UniProt P11387); experiment: Inhibition of recombinant TOP1 (unknown origin) at 1 uM using 3'-[32P]-labeled 117 bp DNA oligonucleotides as substrate incubated for 20 mins by PAGE analysis relative to CPT
T1 sequence (whole entry): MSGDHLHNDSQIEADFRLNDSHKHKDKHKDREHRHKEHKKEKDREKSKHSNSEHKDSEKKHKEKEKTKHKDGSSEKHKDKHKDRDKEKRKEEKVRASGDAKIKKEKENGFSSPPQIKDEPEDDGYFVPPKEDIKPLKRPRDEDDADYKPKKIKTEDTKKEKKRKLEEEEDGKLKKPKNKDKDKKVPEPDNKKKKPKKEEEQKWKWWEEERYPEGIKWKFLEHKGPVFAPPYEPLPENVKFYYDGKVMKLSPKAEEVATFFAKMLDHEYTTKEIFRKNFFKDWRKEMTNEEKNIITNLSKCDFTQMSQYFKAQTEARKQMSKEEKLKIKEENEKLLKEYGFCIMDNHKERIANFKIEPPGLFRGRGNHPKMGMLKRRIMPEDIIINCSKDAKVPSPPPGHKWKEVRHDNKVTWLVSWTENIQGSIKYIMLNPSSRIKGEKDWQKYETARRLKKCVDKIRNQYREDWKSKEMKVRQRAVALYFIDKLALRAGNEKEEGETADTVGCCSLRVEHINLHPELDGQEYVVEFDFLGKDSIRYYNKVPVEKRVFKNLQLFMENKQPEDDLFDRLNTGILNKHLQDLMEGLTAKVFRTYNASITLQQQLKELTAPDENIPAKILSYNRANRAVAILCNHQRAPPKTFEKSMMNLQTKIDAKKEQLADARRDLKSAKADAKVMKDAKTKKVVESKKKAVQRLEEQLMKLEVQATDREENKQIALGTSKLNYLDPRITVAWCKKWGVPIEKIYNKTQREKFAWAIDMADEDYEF
Summary of the method: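 3'-[32P]-labeled 117 bp oligonucleotide (~2 nM) with recombinant TOP1 and compound, 25 °C, 20 min. Buffer: 10 mM Tris-HCl pH 7.5, 50 mM KCl, 5 mM MgCl2, 0.1 mM EDTA, BSA. Stopped with 0.5% SDS and run on 20% denaturing PAGE with phosphorimaging.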

[2] = molecular target: Tyrosyl-DNA phosphodiesterase 1 (Homo sapiens, UniProt Q9NUW8); experiment: Inhibition of TDP1 (unknown origin) using 5'-FAM-AGGATCTAAAAGACTT-BHQ-3' as substrate at 100 uM measured after 30 mins by fluorescence assay relative to control
[3] = test system: DU-145; experiment: Cytotoxicity against human DU145 cells assessed as cell growth inhibition after 72 hrs by MTT assay; format: functional
Summary of the method: (§1)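 Compounds predissolved in DMSO, tested in a five-dose series from 0.01 to 100 µM for 72 h, then read by MTT. Percent viability inhibition is taken against control, and GI50 is fitted by nonlinear regression.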

[4] = test system: MCF7; experiment: Cytotoxicity against human MCF-7 cells assessed as cell growth inhibition after 72 hrs by MTT assay; format: functional; summary of the method: as §1
[5] = test system: A549; experiment: Cytotoxicity against human A549 cells assessed as cell growth inhibition after 72 hrs by MTT assay; format: functional
Summary of the method: (§2)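 Cells kept in RPMI 1640 or DMEM with 10% FBS at 37 °C, 5% CO2. Compounds predissolved in DMSO, tested in a five-dose series from 0.01 to 100 µM for 72 h, then read by MTT. Percent viability inhibition is taken against control, and GI50 is fitted by nonlinear regression.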

[6] = test system: HCT-116; experiment: Cytotoxicity against human HCT-116 cells assessed as cell growth inhibition after 72 hrs by MTT assay; format: functional; summary of the method: as §2
[7] = test system: MCF7; experiment: Cytotoxicity against human MCF-7/TDP1 cells assessed as cell growth inhibition after 72 hrs by MTT assay; format: functional
Summary of the method: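 MCF-7/TDP1 is a TDP1-overexpressing line made by transfecting parental MCF-7, grown in RPMI 1640 or DMEM with 10% FBS at 37 °C, 5% CO2. DMSO-dissolved compounds tested at five doses from 0.01 to 100 µM, read by MTT. GI50 (mean ± SD, at least three repeats) fitted by nonlinear regression against control.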

[8] = Resistance index,ratio of GI50 for growth inhibition of human MCF-7/TDP1 cells to GI50 for growth inhibition of human MCF-7 cells; format: functional
Summary of the method: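 Resistance index is the MTT GI50 in TDP1-overexpressing MCF-7/TDP1 (transfected MCF-7) divided by the GI50 in parental MCF-7. GI50 values are mean ± SD of at least three experiments.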

Chain of Tyrosyl-DNA phosphodiesterase 1 (Q9NUW8 whole entry): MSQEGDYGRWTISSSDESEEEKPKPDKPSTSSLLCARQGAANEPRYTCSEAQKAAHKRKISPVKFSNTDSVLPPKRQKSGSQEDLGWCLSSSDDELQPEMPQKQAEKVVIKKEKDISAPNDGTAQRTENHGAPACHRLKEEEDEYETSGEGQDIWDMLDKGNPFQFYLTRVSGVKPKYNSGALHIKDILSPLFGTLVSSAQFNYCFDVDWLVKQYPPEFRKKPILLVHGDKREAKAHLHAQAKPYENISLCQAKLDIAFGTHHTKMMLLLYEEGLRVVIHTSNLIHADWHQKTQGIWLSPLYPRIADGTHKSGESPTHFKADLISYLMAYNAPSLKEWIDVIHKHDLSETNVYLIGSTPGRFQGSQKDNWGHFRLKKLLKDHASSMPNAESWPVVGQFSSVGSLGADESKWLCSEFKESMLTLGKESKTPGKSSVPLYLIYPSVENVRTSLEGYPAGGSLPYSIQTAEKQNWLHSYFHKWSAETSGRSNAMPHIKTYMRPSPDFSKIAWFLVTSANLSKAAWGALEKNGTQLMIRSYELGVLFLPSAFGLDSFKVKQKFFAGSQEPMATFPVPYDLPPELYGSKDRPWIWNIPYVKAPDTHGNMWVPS

inhibition [1] | inhibition [2] [%] | Compound | other results
20% |  | COc1cc2c(cc1O)c(=O)n(CCN(C)C)c1c3cc4c(cc3ccc21)OCO4 | 
20% |  | COc1ccc2c(c1O)c(=O)n(CCN(C)C)c1c3cc4c(cc3ccc21)OCO4 | 
75% | 0 | CN(C)CCn1c(=O)c2cc(F)c(F)cc2c2ccc3cc4c(cc3c21)OCO4 | 
20% |  | CN(C)CCn1c(=O)c2c3c(ccc2c2ccc4ccccc4c21)OCO3 | 
20% | 0 | COc1ccc2c(ccc3c4ccccc4c(=O)n(CCN(C)C)c23)c1 | 
75% | 0 | CN(C)CCn1c(=O)c2cc([N+](=O)[O-])ccc2c2ccc3cc4c(cc3c21)OCO4 | 
20% | 0 | CN(C)CCn1c(=O)c2cc(O)c(O)cc2c2ccc3cc4c(cc3c21)OCO4 | GI50 [3]: > 100 µM
inactive | 0 | COc1ccc2c(=O)n(CCN(C)C)c3c4ccccc4ccc3c2c1OC | 
20% | 0 | COc1cc2c(=O)n(CCN(C)C)c3c4cc5c(cc4ccc3c2cc1O)OCO5 | GI50 [4]: > 100 µM; GI50 [5]: > 100 µM
inactive | 0 | COc1cc2ccc3c4ccc(OC)c(OC)c4c(=O)n(CCN(C)C)c3c2cc1OC | GI50 [6]: > 100 µM
inactive | 0 | COc1ccc2c(=O)n(CCN(C)C)c3c4cc5c(cc4ccc3c2c1O)OCO5 | GI50 [4]: > 100 µM
inactive | 0 | COc1cc2ccccc2c2c1c1ccccc1c(=O)n2CCN(C)C | 
inactive | 0 | CN(C)CCn1c(=O)c2cc(Br)ccc2c2ccc3cc4c(cc3c21)OCO4 | 
75% | 0 | CN(C)CCn1c(=O)c2cc(F)ccc2c2ccc3cc4c(cc3c21)OCO4 | GI50 [5]: 7.87 µM
 |  | COc1cc2c(=O)n(CCN(C)C)c3c4cc5c(cc4ccc3c2cc1OC)OCO5 | GI50 [4]: 0.2 µM; GI50 [7]: 7.42 µM; GI50 [3]: 0.078 µM; GI50 [5]: 0.32 µM; RatioGI50 [8]: 19.9; GI50 [6]: 0.14 µM
20% | 0 | CN(C)CCn1c(=O)c2ccccc2c2ccc3cc(Br)ccc3c21 | 
 |  | CC[C@@]1(O)C(=O)OCc2c1cc1n(c2=O)Cc2cc3ccccc3nc2-1 [CAMPTOTHECIN] | GI50 [4]: 0.35 µM; GI50 [7]: 3.21 µM; GI50 [5]: 0.31 µM; GI50 [6]: 0.05 µM
20% |  | CN(C)CCn1c(=O)c2cc3c(cc2c2ccc4cc5c(cc4c21)OCO5)OCO3 | 
inactive | 0 | COc1cc2ccc3c4c(OC)c(OC)ccc4c(=O)n(CCN(C)C)c3c2cc1OC | GI50 [4]: > 100 µM; GI50 [3]: > 100 µM; GI50 [6]: > 100 µM
20% | 0 | CN(C)CCn1c(=O)c2ccccc2c2ccc3ccccc3c21 | 
20% |  | COc1ccc2c(c1)c(=O)n(CCN(C)C)c1c3ccccc3ccc21 | 
20% | 0 | COc1ccc2ccc3c4ccccc4c(=O)n(CCN(C)C)c3c2c1 | 
50% | 0 | COc1cc2c(=O)n(CCN(C)C)c3c4cc(O)c(O)cc4ccc3c2cc1OC | 
inactive | 0 | COc1ccc2c(c1OC)c(=O)n(CCN(C)C)c1c3cc4c(cc3ccc21)OCO4 | 
20% | 0 | COc1cccc2c1ccc1c3ccccc3c(=O)n(CCN(C)C)c21 | 
inactive | 0 | COc1ccc2c(c1OC)c(=O)n(CCN(C)C)c1c3ccccc3ccc21 | 

inhibition [1] | inhibition [2] [%] | Compound | other results
75% | 0 | COc1ccc2c(=O)n(CCN(C)C)c3c4cc5c(cc4ccc3c2c1)OCO5 | GI50 [4]: 0.2 µM
50% | 0 | CN(C)CCn1c(=O)c2cc(F)c(F)cc2c2ccc3ccccc3c21 | 
inactive | 0 | COc1ccc2c(=O)n(CCN(C)C)c3c4cc5c(cc4ccc3c2c1OC)OCO5 | 
inactive |  | COc1cccc2c1c(=O)n(CCN(C)C)c1c3ccccc3ccc21 | 
25% |  | CN(C)CCn1c(=O)c2cc3c(cc2c2ccc4ccccc4c21)OCO3 | 
Active | 0 | COc1ccc2c(c1)c(=O)n(CCN(C)C)c1c3cc4c(cc3ccc21)OCO4 | 
< 20% |  | COc1cc2ccc3c4cc5c(cc4c(=O)n(CCN(C)C)c3c2cc1OC)OCO5 | 
20% | 0 | COc1cc2ccc3c4ccc5c(c4c(=O)n(CCN(C)C)c3c2cc1OC)OCO5 | 
< 20% |  | COc1cc2c3ccccc3c(=O)n(CCN(C)C)c2c2ccccc12 | 
20% | 0 | CN(C)CCn1c(=O)c2ccccc2c2ccc3cc4c(cc3c21)OCO4 | 
20% | 0 | COc1cc2c(=O)n(CCN(C)C)c3c4cc5c(cc4ccc3c2cc1OC(C)C)OCO5 | GI50 [6]: 0.9 µM
< 20% | 0 | COc1cc2ccc3c4cc(OC)c(OC)cc4c(=O)n(CCN(C)C)c3c2cc1O | 
inactive | 0 | COc1cccc2c(=O)n(CCN(C)C)c3c4ccccc4ccc3c12 | 
< 20% |  | COc1cc2ccc3c4cc(OC)c(OC)cc4c(=O)n(CCN(C)C)c3c2cc1OC | 
25% |  | COc1cc2c(=O)n(CCN(C)C)c3c4ccccc4ccc3c2cc1OC | 
inactive | 0 | COc1cc2c(cc1OC(C)C)c(=O)n(CCN(C)C)c1c3cc4c(cc3ccc21)OCO4 | 
inactive | 0 | COc1cccc2ccc3c4ccccc4c(=O)n(CCN(C)C)c3c12 | 
20% |  | COc1cc2c(ccc3c4cc(OC)c(OC)cc4c(=O)n(CCN(C)C)c23)cc1O | 
50% | 0 | CN(C)CCn1c(=O)c2ccc(F)cc2c2ccc3cc4c(cc3c21)OCO4 | 
20% |  | CN(C)CCn1c(=O)c2c3c(ccc2c2ccc4cc5c(cc4c21)OCO5)OCO3 | 
20% |  | COc1ccc2c(=O)n(CCN(C)C)c3c4ccccc4ccc3c2c1 | 
20% | 0 | COc1cccc2c1c(=O)n(CCN(C)C)c1c3cc4c(cc3ccc21)OCO4 | 
20% |  | COc1cc2ccc3c4ccccc4c(=O)n(CCN(C)C)c3c2cc1OC | 
75% | 0 | CN(C)CCn1c(=O)c2ccc(Cl)cc2c2ccc3cc4c(cc3c21)OCO4 | 
50% | 0 | CN(C)CCn1c(=O)c2ccc(C(F)(F)F)cc2c2ccc3cc4c(cc3c21)OCO4 | GI50 [3]: 1 µM
20% | 0 | CN(C)CCn1c(=O)c2cc(O)ccc2c2ccc3ccccc3c21 | 
